What was measured:
[1] = Binding constant dissolved in DMSO against hematin receptor at pH 7.4 (HEPES Buffer) upon incubation at 42 degree C
Method in brief: (§1)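 Hemin from 1.2 mM DMSO stock diluted to ~12 μM in 40% aqueous DMSO, 0.02 M HEPES, apparent pH 7.4–7.5 (monomeric hematin). Drug serial dilutions mixed with heme in microplate wells, 30 min incubation at the stated temperature, absorbance at 405 nm (Soret). Reference wells without heme subtract drug absorbance. Triplicate readings; log K by nonlinear least-squares fit, 1:1 heme–drug model.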

[2] = Binding constant dissolved in DMSO against hematin receptor at pH 7.4 (HEPES Buffer) upon incubation at 37 degree C; method in brief: as §1
[3] = Dose (diphosphate) present in DMSO required to inhibit Plasmodium berghei N/13 infected mice (Mus musculus) administered subcutaneously 3-4 hr after infection on day 1 and then twice daily on days 2 and 3; format: functional; details: sc, read-out: ID50 (the source's name)
Method in brief: (§2)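 MF1 mice inoculated iv with 2×10^7 P. berghei N/13 parasitized erythrocytes. Drug given sc as five injections over 72 h in olive oil/DMSO (96:4) or saline/DMSO (96:4). Parasitemia read at 72 h on Leishman-stained tail blood smears, 4–8 mice per dose, 2–8 dose levels. ID50 is the dose giving 50% inhibition versus concurrent vehicle-treated mice.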

[4] = Binding constant dissolved in DMSO against hematin receptor at pH 7.4 (HEPES Buffer) upon incubation at 30 degree C; method in brief: as §1
Plasmodium falciparum = assay: In vitro inhibition of Plasmodium falciparum K1; format: functional
Method in brief: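 Synchronized, mostly ring-stage P. falciparum K1 at 1.0% parasitemia in RPMI 1640 with 25 mM HEPES pH 7.4 and 32 mM NaHCO3. Drug from DMSO stock, final DMSO ≤0.01%. Culture 24 h at 37 °C under 17% O2/3% CO2/80% N2, then 18–24 h with [3H]hypoxanthine. Incorporation counted by scintillation after filter harvest; IC50 reported.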

Plasmodium berghei = assay: In vivo 50% inhibition of parasitaemia in Plasmodium berghei infected mice (Mus musculus) by oral dose; format: functional; details: read-out: ID50 (the source's name)
Method in brief: (§3)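 P. berghei-infected MF1 mice (2×10^7 parasitized erythrocytes iv). Drug in Water for Injections BP/DMSO (98:2) at 65 and 199 μM in drinking water, ad libitum; daily volume drunk measured to calculate dose. Parasitemia on Leishman-stained tail smears at 72 h, 4–8 mice per group. ID50 is 50% inhibition versus vehicle-treated mice.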

[5] = Binding constant dissolved in DMSO against hematin receptor at pH 7.4 (HEPES Buffer) upon incubation at 23 degree C; method in brief: as §1
[6] = Dose (dihydrochloride) present in DMSO required to inhibit Plasmodium berghei N/13 infected mice (Mus musculus) administered subcutaneously; format: functional; details: sc, read-out: ID50 (the source's name); method in brief: as §2
[7] = Dose present in DMSO required to inhibit Plasmodium berghei N/13 infected mice (Mus musculus) administered subcutaneously 3-4 hr after infection on day 1 and then twice daily on days 2 and 3; format: functional; details: sc, read-out: ID50 (the source's name); method in brief: as §2
[8] = Dose of the compound (hydrochloride) required to inhibit Plasmodium berghei Plasmodium berghei N/13 parasitemia by 50%; format: functional; details: read-out: ID50 (the source's name); method in brief: as §3
[9] = Dose (dihydrochloride) present in DMSO required to inhibit Plasmodium berghei NY infected mice (Mus musculus) administered intraperitoneally; format: functional; details: ip, read-out: ID50 (the source's name)
Method in brief: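 MF1 mice infected iv with 2×10^7 P. berghei NY parasitized erythrocytes. Dosing ip, five injections over 72 h, in Water for Injections BP/DMSO (96:4). Parasitemia counted on Leishman-stained tail smears at 72 h, groups of 4–8 mice. ID50 derived from 2–8 dose levels relative to vehicle-treated controls.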

| SMILES | Log K [1] | Log K [2] | ED50 [3] [µmol/kg] | Log K [4] | IC50 (Plasmodium falciparum) [nM] | ED50 (Plasmodium berghei) [µmol/kg] | Log K [5] | ED50 [6] [µmol/kg] | ED50 [7] [µmol/kg] | ED50 [8] [µmol/kg] | ED50 [9] [µmol/kg] |
| --- | --- | --- | --- | --- | --- | --- | --- | --- | --- | --- | --- |
| CCN(CC)CCCC(C)Nc1ccnc2cc(Cl)ccc12 (stereo not given) [CHLOROQUINE] | 5.3 | 5.4 | 8.3 | 5.4 | 230 | – | – | – | – | – | – |
| Clc1ccc2c(Nc3cccc(Nc4ccnc5cc(Cl)ccc45)c3)ccnc2c1 [METAQUINE] | 5.8 | 5.1 | – | 5.4 | 170 | 25 | 6.1 | 2.9 | 1.5 | 2.4 | 3.2 |
